Experimental findings from ChEMBL document CHEMBL1155420, “Synthesis, antibacterial and antifungal activities of some carbazole derivatives” (2010) are described below.

In general, MIC50 refers to the lowest concentration that inhibits either 50% of growth or 50% of the strains tested, depending on the study. Read a low MIC50 as greater potency.

Values after ≈ are worked out from the molar mass of the structure shown. A value given as a limit tells only on which side of the number the result lay.

What all share (assay type): functional
The subject of experiment [1] is Escherichia coli. Briefly: Antibacterial activity against Escherichia coli ATCC 25922 after 24 hrs by two fold serial dilution method. The note with it: ATCC 25922, 24 h. Put shortly: (§1)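 MICs determined by modified microbroth twofold dilution per NCCLS. Compounds were tested at 512, 256, 128, 64, 32, 16, 8, 4, 2, 1 and 0.5 µg/mL. Dilutions were inoculated and incubated at 37 °C for 24 h. A DMSO solvent control in test medium was run at the same dilutions.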

For experiment [2], the system named is Pseudomonas aeruginosa. Kind of experiment: Antibacterial activity against Pseudomonas aeruginosa ATCC 27853 after 24 hrs by two fold serial dilution method. The conditions noted are these: ATCC 27853, 24 h. The gist of the method:
as §1

The test system of experiment [3] is Proteus vulgaris. Kind of experiment: Antibacterial activity against Proteus vulgaris ATCC 49027 after 24 hrs by two fold serial dilution method. The note with it: ATCC 49027, 24 h. Put shortly: as §1
The subject of experiment [4] is Aspergillus fumigatus. Kind of experiment: Antifungal activity against Aspergillus fumigatus ATCC 96918 after 24 hrs by two fold serial dilution method. The conditions noted are these: ATCC 96918, 24 h. The gist of the method:
(§2)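 Modified NCCLS microbroth dilution, with eleven compound concentrations from 0.5 to 512 µg/mL. Dilutions were inoculated and incubated at 35 °C for 24 h. MIC50 was taken as the first well showing about 50% growth reduction versus the drug-free well.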

Experiment [5] has as its system Staphylococcus aureus. Briefly: Antibacterial activity against Staphylococcus aureus ATCC 29213 after 24 hrs by two fold serial dilution method. The note with it: ATCC 29213, 24 h. The gist of the method: as §1
Experiment [6] deals with Staphylococcus aureus. Briefly: Antibacterial activity against Methicillin-Resistant Staphylococcus aureus subsp. aureus N315 after 24 hrs by two fold serial dilution method. The conditions noted are these: N315, 24 h. Put shortly:
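Modified microbroth dilution following National Committee for Clinical Laboratory Standards methods. Twofold serial dilutions were set at 512, 256, 128, 64, 32, 16, 8, 4, 2, 1 and 0.5. Dilutions were inoculated with strain N315 and incubated at 37 °C for 24 h. A solvent control used medium with DMSO at the same dilutions. Read-out was the MIC.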

Experiment [7] relates to Candida albicans. Kind of experiment: Antifungal activity against Candida albicans ATCC 76615 after 24 hrs by two fold serial dilution method. The note with it: ATCC 76615, 24 h. Put shortly: as §2
Experiment [8] concerns Bacillus subtilis. Briefly: Antibacterial activity against Bacillus subtilis ATCC 21216 after 24 hrs by two fold serial dilution method. The note with it: ATCC 21216, 24 h. The gist of the method: as §1

Turning to `c1ccc2c(c1)c1ccccc1n2CCCCn1ccnc1`, the MIC50 came out at 8 µg/mL (≈ 27.6 µM) in experiment [1]; 1 µg/mL (≈ 3.46 µM) in experiment [2]; 1 µg/mL (≈ 3.46 µM) in experiment [3]; 64 µg/mL (≈ 221 µM) in experiment [4]; 2 µg/mL (≈ 6.91 µM) in experiment [5]; 4 µg/mL (≈ 13.8 µM) in experiment [6]. For the same molecule, the MIC50 in experiment [7] was 16 µg/mL (≈ 55.3 µM); in experiment [8], 4 µg/mL (≈ 13.8 µM).

Consider `c1ccc2c(c1)c1ccccc1n2CCCCn1cncn1`, for which the MIC50 in experiment [1] was 32 µg/mL (≈ 110 µM); in experiment [2] it was 128 µg/mL (≈ 441 µM); in experiment [3], greater than 512 µg/mL; in experiment [4] it was greater than 512 µg/mL; in experiment [5], 256 µg/mL (≈ 882 µM); in experiment [6], greater than 512 µg/mL. Also, the MIC50 is 2 µg/mL (≈ 6.89 µM) in experiment [7] and greater than 512 µg/mL in experiment [8].

As for `CCn1cc(C(=O)O)c(=O)c2cc(F)c(N3CCNCC3)cc21` [NORFLOXACIN], the MIC50 in experiment [1] is 0.5 µg/mL (≈ 1.57 µM); in experiment [2] it was 2 µg/mL (≈ 6.26 µM); in experiment [3], 1 µg/mL (≈ 3.13 µM); in experiment [5], 8 µg/mL (≈ 25.1 µM); in experiment [6], 1 µg/mL (≈ 3.13 µM); in experiment [8], 1 µg/mL (≈ 3.13 µM).

Regarding `O=C(N[C@H](CO)[C@H](O)c1ccc([N+](=O)[O-])cc1)C(Cl)Cl` [CHLORAMPHENICOL], the MIC50 in experiment [1] was 64 µg/mL (≈ 198 µM); in experiment [2] it was greater than 512 µg/mL; in experiment [3], 16 µg/mL (≈ 49.5 µM); in experiment [5] it was 64 µg/mL (≈ 198 µM); in experiment [6], 8 µg/mL (≈ 24.8 µM); in experiment [8], greater than 512 µg/mL.

As for `c1ccc2c(c1)c1ccccc1n2CCCCCCn1cncn1`, the MIC50 is 16 µg/mL (≈ 50.2 µM) in experiment [1]; 32 µg/mL (≈ 100 µM) in experiment [2]; greater than 512 µg/mL in experiment [3]; greater than 512 µg/mL in experiment [4]; 32 µg/mL (≈ 100 µM) in experiment [5]; 64 µg/mL (≈ 201 µM) in experiment [6]. The MIC50 in experiment [7] is 2 µg/mL (≈ 6.28 µM); in experiment [8], greater than 512 µg/mL.

For `c1ccc2c(c1)c1ccccc1n2CCCCCCn1ccnc1`, the MIC50 in experiment [1] turned out to be 4 µg/mL (≈ 12.6 µM); in experiment [2], 1 µg/mL (≈ 3.15 µM); in experiment [3], 1 µg/mL (≈ 3.15 µM); in experiment [4], 128 µg/mL (≈ 403 µM); in experiment [5], 8 µg/mL (≈ 25.2 µM); in experiment [6], 8 µg/mL (≈ 25.2 µM). Moreover, the figures for the MIC50 in experiment [7] and in experiment [8] were 16 µg/mL (≈ 50.4 µM) and 8 µg/mL (≈ 25.2 µM), respectively.

Turning to `c1ccc2c(c1)c1ccccc1n2CCCCn1c2ccccc2c2ccccc21`, the MIC50 in experiment [1] was greater than 512 µg/mL; in experiment [2], greater than 512 µg/mL; in experiment [3] it was 64 µg/mL (≈ 165 µM); in experiment [4], greater than 512 µg/mL; in experiment [5], greater than 512 µg/mL; in experiment [6] it was greater than 512 µg/mL. In addition, the MIC50 in experiment [7] and in experiment [8] was greater than 512 µg/mL throughout.

As to `BrCCCCCCn1c2ccccc2c2ccccc21`, the MIC50 in experiment [1] was greater than 512 µg/mL; in experiment [2], greater than 512 µg/mL; in experiment [3], greater than 512 µg/mL; in experiment [4] it was 512 µg/mL (≈ 1550 µM); in experiment [5], 128 µg/mL (≈ 388 µM); in experiment [6], greater than 512 µg/mL. For the same molecule, the MIC50 in experiment [7] and in experiment [8] was greater than 512 µg/mL throughout.

Take `BrCc1ccc(Cn2c3ccccc3c3ccccc32)cc1`: the MIC50 in experiment [1] is 256 µg/mL (≈ 731 µM); in experiment [2], 256 µg/mL (≈ 731 µM); in experiment [3], 512 µg/mL (≈ 1460 µM); in experiment [4] it was greater than 512 µg/mL; in experiment [5], 128 µg/mL (≈ 365 µM); in experiment [6], greater than 512 µg/mL. The MIC50 in experiment [7] is greater than 512 µg/mL; in experiment [8] it was 256 µg/mL (≈ 731 µM).

As to `Clc1ccc(C[n+]2cnn(Cc3ccc(Cn4c5ccccc5c5ccccc54)cc3)c2)c(Cl)c1.[Cl-]`, the MIC50 in experiment [1] came to 2 µg/mL; in experiment [2], 4 µg/mL; in experiment [3] it was 8 µg/mL; in experiment [4], 64 µg/mL; in experiment [5] it was 2 µg/mL; in experiment [6], 8 µg/mL. Also, the MIC50 in experiment [7] came to 32 µg/mL; in experiment [8], 2 µg/mL.

With `c1ccc2c(c1)c1ccccc1n2Cc1ccc(Cn2cncn2)cc1`, the MIC50 was 32 µg/mL (≈ 94.6 µM) in experiment [1]; greater than 512 µg/mL in experiment [2]; greater than 512 µg/mL in experiment [3]; greater than 512 µg/mL in experiment [4]; 256 µg/mL (≈ 756 µM) in experiment [5]; greater than 512 µg/mL in experiment [6]. For the same molecule, the MIC50 is 4 µg/mL (≈ 11.8 µM) in experiment [7] and greater than 512 µg/mL in experiment [8].

Consider `c1ccc2c(c1)c1ccccc1n2CCCCCCn1c2ccccc2c2ccccc21`, for which the MIC50 in experiment [1] was greater than 512 µg/mL; in experiment [2], greater than 512 µg/mL; in experiment [3], greater than 512 µg/mL; in experiment [4], 256 µg/mL (≈ 615 µM); in experiment [5], 128 µg/mL (≈ 307 µM); in experiment [6], greater than 512 µg/mL. In addition, the MIC50 in experiment [7] and in experiment [8] was greater than 512 µg/mL throughout.

For `c1ccc2c(c1)c1ccccc1n2Cc1ccc(Cn2c3ccccc3c3ccccc32)cc1`, the MIC50 in experiment [1] is greater than 512 µg/mL; in experiment [2], greater than 512 µg/mL; in experiment [3], greater than 512 µg/mL; in experiment [4], greater than 512 µg/mL; in experiment [5] it was 256 µg/mL (≈ 586 µM); in experiment [6], greater than 512 µg/mL. Also, the MIC50 in experiment [7] and in experiment [8] was greater than 512 µg/mL throughout.

For `OC(Cn1cncn1)(Cn1cncn1)c1ccc(F)cc1F` [FLUCONAZOLE], the MIC50 in experiment [4] was found to be 512 µg/mL (≈ 1670 µM); in experiment [7], 0.5 µg/mL (≈ 1.63 µM).

On to `BrCCCCn1c2ccccc2c2ccccc21`, for which the MIC50 in experiment [1] is greater than 512 µg/mL; in experiment [2], 128 µg/mL (≈ 424 µM); in experiment [3] it was greater than 512 µg/mL; in experiment [4] it was greater than 512 µg/mL; in experiment [5], 256 µg/mL (≈ 847 µM); in experiment [6], greater than 512 µg/mL. Further, the MIC50 is 512 µg/mL (≈ 1690 µM) in experiment [7] and greater than 512 µg/mL in experiment [8].

For `c1ccc2c(c1)c1ccccc1n2Cc1ccc(Cn2ccnc2)cc1`, the MIC50 in experiment [1] was 8 µg/mL (≈ 23.7 µM); in experiment [2] it was 1 µg/mL (≈ 2.96 µM); in experiment [3], 4 µg/mL (≈ 11.9 µM); in experiment [4], greater than 512 µg/mL; in experiment [5], 1 µg/mL (≈ 2.96 µM); in experiment [6], 8 µg/mL (≈ 23.7 µM). The MIC50 in experiment [7] is 16 µg/mL (≈ 47.4 µM); in experiment [8], 4 µg/mL (≈ 11.9 µM).
